From ChEMBL document CHEMBL2057134, “Small molecule tertiary amines as agonists of the nuclear hormone receptor Rev-erbα” (Bioorg Med Chem Lett, 2012)

system: not listed separately; experiment: Drug uptake in C57BL/6 mouse brain at 50 mg/kg, ip measured after 8 hrs by LC-MS/MS analysis; settings: not given

Row | Structure (SMILES) | concentration at 8 h [nM]
1 | CCOC(=O)N1CCC(CN(Cc2ccc(Cl)cc2)Cc2ccc([N+](=O)[O-])s2)C1 (racemic) [SR9009] | 8700

target: T1, Nuclear receptor subfamily 1 group D member 1 (Homo sapiens) (UniProt P20393); experiment: Agonist activity at Rev-Erbalpha expressed in HEK293 cells coexpressing […] promoter assessed as repression of transcription at 10 uM after 24 hrs by dual-Glo luciferase assay relative to control; assay type: functional, cell-based; settings: not given
T1 sequence (whole entry): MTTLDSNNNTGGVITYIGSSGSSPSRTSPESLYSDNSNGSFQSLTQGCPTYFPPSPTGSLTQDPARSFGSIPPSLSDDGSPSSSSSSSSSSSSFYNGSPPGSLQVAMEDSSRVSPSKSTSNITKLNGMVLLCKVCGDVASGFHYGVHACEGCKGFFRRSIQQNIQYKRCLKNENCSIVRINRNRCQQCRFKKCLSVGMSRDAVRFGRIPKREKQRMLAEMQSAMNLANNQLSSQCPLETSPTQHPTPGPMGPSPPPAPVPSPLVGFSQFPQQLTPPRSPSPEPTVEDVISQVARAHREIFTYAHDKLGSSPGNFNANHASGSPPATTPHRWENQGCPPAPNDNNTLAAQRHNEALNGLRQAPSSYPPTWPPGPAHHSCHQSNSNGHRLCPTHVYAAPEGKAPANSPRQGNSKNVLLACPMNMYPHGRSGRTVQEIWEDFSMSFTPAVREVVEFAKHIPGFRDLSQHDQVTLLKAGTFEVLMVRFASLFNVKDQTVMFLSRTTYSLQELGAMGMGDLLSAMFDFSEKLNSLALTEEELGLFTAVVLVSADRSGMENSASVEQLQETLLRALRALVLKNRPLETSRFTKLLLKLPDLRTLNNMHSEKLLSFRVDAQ
In short: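 Cells co-transfected with full-length Rev-erbα expression plasmid plus Bmal1 promoter-luciferase reporter; renilla luciferase for normalization and toxicity check. Average of 2 or more experiments.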

Row | Structure (SMILES) | Ratio
2 | COc1ccc(CN(CC(=O)OC(C)(C)C)Cc2ccc([N+](=O)[O-])s2)cc1 | 0.68
3 | NC(=O)CN(Cc1ccc(Cl)cc1)Cc1ccc([N+](=O)[O-])s1 | 0.75
4 | N#CCN(Cc1ccc(Cl)cc1)Cc1ccc([N+](=O)[O-])s1 | 0.79
5 | CN1CCC(CN(Cc2ccc(Cl)cc2)Cc2ccc([N+](=O)[O-])s2)C1 (racemic) | 0.95
6 | CC(C)(C)OC(=O)N1CCC(N(Cc2ccc(Cl)cc2)Cc2ccc([N+](=O)[O-])s2)CC1 | 0.31
7 | CC(C)(C)OC(=O)N1CCC(CN(Cc2ccc(Cl)cc2)Cc2ccc([N+](=O)[O-])s2)CC1 | 0.8
8 | CC(C)(C)OC(=O)CN(Cc1ccc([N+](=O)[O-])s1)S(=O)(=O)c1cccc2ccccc12 | 0.37
9 | O=[N+]([O-])c1ccc(CN(Cc2ccc(Cl)cc2)CC2COc3ccccc3O2)s1 (racemic) | 0.4
10 | O=[N+]([O-])c1ccc(CN(Cc2ccc(Cl)cc2)CC2CCN(S(=O)(=O)Cc3ccccc3)C2)s1 (racemic) | 0.4
11 | CC(C)(C)OC(=O)CN(Cc1ccc(Cl)cc1)Cc1nc2ccccc2s1 | 0.82
12 | CC(C)(C)OC(=O)N1CCCC(N(Cc2ccc(Cl)cc2)Cc2ccc([N+](=O)[O-])s2)C1 (racemic) | 0.14
13 | O=C(c1cccc2ccccc12)N(Cc1ccc(Cl)cc1)Cc1ccc([N+](=O)[O-])s1 | 0.4
14 | CC(C)(C)OC(=O)CN(Cc1ccc(F)cc1)Cc1ccc([N+](=O)[O-])s1 | 0.77
15 | COC(=O)CN(Cc1ccc(Cl)cc1)Cc1ccc([N+](=O)[O-])s1 | 0.8
16 | CC(C)(C)OC(=O)CN(Cc1ccc2ccccc2c1)Cc1ccc([N+](=O)[O-])s1 | 0.6
17 | Cc1ccc(S(=O)(=O)N2CCC(CN(Cc3ccc(Cl)cc3)Cc3ccc([N+](=O)[O-])s3)C2)cc1 (racemic) | > 1
18 | CC(C)(C)OC(=O)N1CCC(CN(Cc2ccc(Cl)cc2)Cc2ccc([N+](=O)[O-])s2)C1 (racemic) | 0.33
19 | O=[N+]([O-])c1ccc(CN(Cc2ccc(Cl)cc2)Cc2nc3ccccc3s2)s1 | 0.5
20 | O=C(Nc1ccc([N+](=O)[O-])cc1)N1CCC(CN(Cc2ccc(Cl)cc2)Cc2ccc([N+](=O)[O-])s2)C1 (racemic) | 0.37
21 | O=[N+]([O-])c1ccc(CN(Cc2ccc(Cl)cc2)Cc2ccc3ccccc3c2)s1 | 0.7
22 | CC(C)(C)OC(=O)CN(Cc1ccncc1)Cc1ccc(Cl)cc1 | 0.81
23 | C=CCOC(=O)N1CCC(CN(Cc2ccc(Cl)cc2)Cc2ccc([N+](=O)[O-])s2)C1 (racemic) | 0.35
24 | CC(C)(C)OC(=O)CNCc1ccc(Cl)cc1 | 1.2

Row | Structure (SMILES) | Ratio
25 | CS(=O)(=O)N1CCC(CN(Cc2ccc(Cl)cc2)Cc2ccc([N+](=O)[O-])s2)C1 (racemic) | 0.3
26 | CC(C)(C)OC(=O)CN(Cc1ccc([N+](=O)[O-])s1)C(=O)c1cccc2ccccc12 | 0.48
27 | CC(=O)N1CCC(CN(Cc2ccc(Cl)cc2)Cc2ccc([N+](=O)[O-])s2)C1 (racemic) | 0.35
28 | O=[N+]([O-])c1ccc(CN(Cc2ccc(Cl)cc2)CC2CCCCC2)s1 | 0.3
29 | Cc1ccc(S(=O)(=O)N(Cc2ccc(Cl)cc2)Cc2ccc([N+](=O)[O-])s2)cc1 | 0.5
30 | CS(=O)(=O)n1ccc(CN(Cc2ccc(Cl)cc2)Cc2ccc([N+](=O)[O-])s2)c1 | 1
31 | CCCCNC(=O)N1CCC(CN(Cc2ccc(Cl)cc2)Cc2ccc([N+](=O)[O-])s2)C1 (racemic) | 0.35
32 | O=[N+]([O-])c1ccc(CN(Cc2ccc(Cl)cc2)CC2CCN(Cc3ccccc3)C2)s1 (racemic) | 1
33 | CC(C)(C)OC(=O)N1CCCC(CN(Cc2ccc(Cl)cc2)Cc2ccc([N+](=O)[O-])s2)C1 (racemic) | 0.9
34 | CC(C)(C)OC(=O)N1CCC(N(Cc2ccc(Cl)cc2)Cc2ccc([N+](=O)[O-])s2)C1 (racemic) | 0.24
35 | CC(C)(C)OC(=O)CN(Cc1ccccc1)Cc1ccc([N+](=O)[O-])s1 | 1.1
36 | O=[N+]([O-])c1ccc(CN(Cc2ccc(Cl)cc2)CC2CCN(S(=O)(=O)c3cccc4ccccc34)C2)s1 (racemic) | 0.45
37 | Cc1ccc(S(=O)(=O)N(CC(=O)OC(C)(C)C)Cc2ccc([N+](=O)[O-])s2)cc1 | 0.5
38 | O=[N+]([O-])c1ccc(CN(Cc2ccc(Cl)cc2)Cc2ccc(C(F)(F)F)cc2)s1 | 0.45
39 | CC(C)(C)OC(=O)CN(Cc1ccc([N+](=O)[O-])cc1)Cc1ccc([N+](=O)[O-])s1 | 0.58
40 | O=C(Oc1ccccc1)N1CCC(CN(Cc2ccc(Cl)cc2)Cc2ccc([N+](=O)[O-])s2)C1 (racemic) | 0.55
41 | CC(C)(C)OC(=O)CN(Cc1ccc(Cl)cc1)Cc1cccs1 | 0.93
42 | CC(C)(C)OC(=O)CN(Cc1ccc(Cl)cc1)Cc1cnc[nH]1 | 0.88
43 | O=C(O)CN(Cc1ccc(Cl)cc1)Cc1ccc([N+](=O)[O-])s1 | 0.85
44 | CC(C)(C)OC(=O)CN(Cc1ccc(Cl)cc1)CC1CCCC1 | 1.1
45 | O=C(Nc1ccccc1)N1CCC(CN(Cc2ccc(Cl)cc2)Cc2ccc([N+](=O)[O-])s2)C1 (racemic) | 0.33
46 | CC(C)(C)OC(=O)CN(Cc1ccc([N+](=O)[O-])s1)Cc1cccc2ccccc12 | 0.6

system: not listed separately; experiment: Plasma concentration in C57BL/6 mouse at 10 mg/kg, ip measured after 2 hrs by LC-MS/MS analysis; assay type: ADME, organism-based; parameters: dose 10 mg/kg, route intraperitoneal; settings: not given
In short: (§1)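 C57Bl6 mice (n = 3) given 10 mg/kg IP in 10:10:80 DMSO:Tween:water; blood and brain collected at 2 h. Plasma frozen at −80°C. Plasma and brain mixed with acetonitrile (1:5 v:v or w:v), brain probe-sonicated. Drug quantified by LC-MS/MS against standards in plasma or blank brain matrix.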

Row | Structure (SMILES) | concentration at 2 h [nM]
47 | CS(=O)(=O)N1CCC(CN(Cc2ccc(Cl)cc2)Cc2ccc([N+](=O)[O-])s2)C1 (racemic) | 540
48 | CCCCNC(=O)N1CCC(CN(Cc2ccc(Cl)cc2)Cc2ccc([N+](=O)[O-])s2)C1 (racemic) | 530

system: not listed separately; experiment: Drug uptake in C57BL/6 mouse brain at 10 mg/kg, ip measured after 2 hrs by LC-MS/MS analysis; assay type: ADME, organism-based; parameters: dose 10 mg/kg, route intraperitoneal; settings: read-out: Drug uptake; in short: as §1

Row | Structure (SMILES) | concentration at 2 h [nM]
49 | CS(=O)(=O)N1CCC(CN(Cc2ccc(Cl)cc2)Cc2ccc([N+](=O)[O-])s2)C1 (racemic) | 1300
50 | CCCCNC(=O)N1CCC(CN(Cc2ccc(Cl)cc2)Cc2ccc([N+](=O)[O-])s2)C1 (racemic) | 240

target: T2, Nuclear receptor subfamily 1 group D member 1 (Homo sapiens, UniProt P20393); experiment: Agonist activity at Rev-Erbalpha expressed in HEK293 cells coexpressing […] promoter assessed as repression of transcription after 24 hrs by dual-Glo luciferase assay; assay type: functional, cell-based; settings: not given
T2 sequence (P20393 whole entry): T1 sequence (whole entry)
In short: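 Cells co-transfected with full-length Rev-erbα expression plasmid and Bmal1 promoter-driven luciferase reporter. Renilla luciferase used for normalization and toxicity monitoring. Average of 2 or more experiments.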

Row | Structure (SMILES) | EC50 [µM]
51 | COc1ccc(CN(CC(=O)OC(C)(C)C)Cc2ccc([N+](=O)[O-])s2)cc1 | 2.9
52 | NC(=O)CN(Cc1ccc(Cl)cc1)Cc1ccc([N+](=O)[O-])s1 | 3
53 | N#CCN(Cc1ccc(Cl)cc1)Cc1ccc([N+](=O)[O-])s1 | 2.5
54 | CC(C)(C)OC(=O)CN(Cc1ccc([N+](=O)[O-])s1)S(=O)(=O)c1cccc2ccccc12 | 0.8
55 | O=[N+]([O-])c1ccc(CN(Cc2ccc(Cl)cc2)CC2COc3ccccc3O2)s1 (racemic) | 7.8
56 | O=[N+]([O-])c1ccc(CN(Cc2ccc(Cl)cc2)CC2CCN(S(=O)(=O)Cc3ccccc3)C2)s1 (racemic) | 0.63
57 | O=C(c1cccc2ccccc12)N(Cc1ccc(Cl)cc1)Cc1ccc([N+](=O)[O-])s1 | 2.6
58 | CC(C)(C)OC(=O)CN(Cc1ccc(F)cc1)Cc1ccc([N+](=O)[O-])s1 | 2
59 | COC(=O)CN(Cc1ccc(Cl)cc1)Cc1ccc([N+](=O)[O-])s1 | 3.9
60 | CC(C)(C)OC(=O)N1CCC(CN(Cc2ccc(Cl)cc2)Cc2ccc([N+](=O)[O-])s2)C1 (racemic) | 1.8
61 | O=[N+]([O-])c1ccc(CN(Cc2ccc(Cl)cc2)Cc2nc3ccccc3s2)s1 | 4
62 | O=C(Nc1ccc([N+](=O)[O-])cc1)N1CCC(CN(Cc2ccc(Cl)cc2)Cc2ccc([N+](=O)[O-])s2)C1 (racemic) | 0.4
63 | O=[N+]([O-])c1ccc(CN(Cc2ccc(Cl)cc2)Cc2ccc3ccccc3c2)s1 | 8.8
64 | C=CCOC(=O)N1CCC(CN(Cc2ccc(Cl)cc2)Cc2ccc([N+](=O)[O-])s2)C1 (racemic) | 0.67
65 | CS(=O)(=O)N1CCC(CN(Cc2ccc(Cl)cc2)Cc2ccc([N+](=O)[O-])s2)C1 (racemic) | 0.57
66 | CC(C)(C)OC(=O)CN(Cc1ccc([N+](=O)[O-])s1)C(=O)c1cccc2ccccc12 | 2.6
67 | CC(=O)N1CCC(CN(Cc2ccc(Cl)cc2)Cc2ccc([N+](=O)[O-])s2)C1 (racemic) | 1.6
68 | O=[N+]([O-])c1ccc(CN(Cc2ccc(Cl)cc2)CC2CCCCC2)s1 | 7.4
69 | Cc1ccc(S(=O)(=O)N(Cc2ccc(Cl)cc2)Cc2ccc([N+](=O)[O-])s2)cc1 | 2.5
70 | CCCCNC(=O)N1CCC(CN(Cc2ccc(Cl)cc2)Cc2ccc([N+](=O)[O-])s2)C1 (racemic) | 0.67
71 | CC(C)(C)OC(=O)N1CCC(N(Cc2ccc(Cl)cc2)Cc2ccc([N+](=O)[O-])s2)C1 (racemic) | 1.6
72 | O=[N+]([O-])c1ccc(CN(Cc2ccc(Cl)cc2)CC2CCN(S(=O)(=O)c3cccc4ccccc34)C2)s1 (racemic) | 0.45
73 | Cc1ccc(S(=O)(=O)N(CC(=O)OC(C)(C)C)Cc2ccc([N+](=O)[O-])s2)cc1 | 3
74 | O=[N+]([O-])c1ccc(CN(Cc2ccc(Cl)cc2)Cc2ccc(C(F)(F)F)cc2)s1 | 5.5
75 | CC(C)(C)OC(=O)CN(Cc1ccc([N+](=O)[O-])cc1)Cc1ccc([N+](=O)[O-])s1 | 2.5
76 | O=C(Nc1ccccc1)N1CCC(CN(Cc2ccc(Cl)cc2)Cc2ccc([N+](=O)[O-])s2)C1 (racemic) | 0.62
77 | CC(C)(C)OC(=O)CN(Cc1ccc([N+](=O)[O-])s1)Cc1cccc2ccccc12 | 2.5
